Measurements: ChEMBL document CHEMBL2010643 (Bioorg Med Chem Lett, 2012)
Calls of active or inactive are those of the source. No cut-off for these calls is given here.

Legend:
Mus musculus = assay: Inhibition of LRRK2 phosphorylation at Ser910 in C57BL/6 mouse spleen at 50 mg/kg, po administered for 8 hrs followed by 2 hrs dosing; type: functional, organism-based; design: dose 50 mg/kg
In short: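 Mice were dosed by oral gavage at 10 or 50 mg/kg. Brain, spleen and kidney were collected. Endogenous LRRK2 was resolved by SDS–PAGE and blotted with phospho-specific antibodies to Ser910 and Ser935 and with an antibody to total LRRK2.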

[1] = biological target: MAP kinase-interacting serine/threonine-protein kinase 2 (Homo sapiens) (UniProt Q9HBH9); assay: Inhibition of MNK2 assessed as residual activity at 1 uM relative to control
MAP kinase-interacting serine/threonine-protein kinase 2 (Homo sapiens), sequence (Q9HBH9 whole entry, looked up): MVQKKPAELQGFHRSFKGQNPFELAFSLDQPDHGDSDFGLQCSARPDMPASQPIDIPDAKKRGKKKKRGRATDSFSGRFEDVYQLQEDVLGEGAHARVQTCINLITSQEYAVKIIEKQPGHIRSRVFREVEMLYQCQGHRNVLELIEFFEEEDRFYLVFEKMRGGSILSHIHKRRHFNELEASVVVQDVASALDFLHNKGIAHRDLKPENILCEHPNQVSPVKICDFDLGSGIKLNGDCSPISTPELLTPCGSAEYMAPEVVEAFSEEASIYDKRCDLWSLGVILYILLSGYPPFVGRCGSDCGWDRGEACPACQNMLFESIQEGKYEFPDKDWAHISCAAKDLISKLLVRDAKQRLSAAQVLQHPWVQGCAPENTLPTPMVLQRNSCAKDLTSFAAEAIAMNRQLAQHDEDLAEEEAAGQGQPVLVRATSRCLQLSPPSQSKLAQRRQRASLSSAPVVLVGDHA

[2] = Volume of distribution at steady state in Swiss albino mouse at 1 mg/kg, iv; type: ADME, organism-based; design: dose 1 mg/kg, route intravenous; settings: in vivo, read-out: Vdss
In short: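 Male Swiss Albino mice given a single intravenous dose of 1 mg/kg (oral arm 10 mg/kg). Plasma and brain exposure measured, and steady-state volume of distribution derived from the plasma profile.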

[3] = biological target: Mitogen-activated protein kinase kinase kinase 1 (Homo sapiens) (UniProt Q13233); assay: Inhibition of MEKK1 assessed as residual activity at 10 uM relative to control
Mitogen-activated protein kinase kinase kinase 1 (Homo sapiens), sequence (Q13233 whole entry): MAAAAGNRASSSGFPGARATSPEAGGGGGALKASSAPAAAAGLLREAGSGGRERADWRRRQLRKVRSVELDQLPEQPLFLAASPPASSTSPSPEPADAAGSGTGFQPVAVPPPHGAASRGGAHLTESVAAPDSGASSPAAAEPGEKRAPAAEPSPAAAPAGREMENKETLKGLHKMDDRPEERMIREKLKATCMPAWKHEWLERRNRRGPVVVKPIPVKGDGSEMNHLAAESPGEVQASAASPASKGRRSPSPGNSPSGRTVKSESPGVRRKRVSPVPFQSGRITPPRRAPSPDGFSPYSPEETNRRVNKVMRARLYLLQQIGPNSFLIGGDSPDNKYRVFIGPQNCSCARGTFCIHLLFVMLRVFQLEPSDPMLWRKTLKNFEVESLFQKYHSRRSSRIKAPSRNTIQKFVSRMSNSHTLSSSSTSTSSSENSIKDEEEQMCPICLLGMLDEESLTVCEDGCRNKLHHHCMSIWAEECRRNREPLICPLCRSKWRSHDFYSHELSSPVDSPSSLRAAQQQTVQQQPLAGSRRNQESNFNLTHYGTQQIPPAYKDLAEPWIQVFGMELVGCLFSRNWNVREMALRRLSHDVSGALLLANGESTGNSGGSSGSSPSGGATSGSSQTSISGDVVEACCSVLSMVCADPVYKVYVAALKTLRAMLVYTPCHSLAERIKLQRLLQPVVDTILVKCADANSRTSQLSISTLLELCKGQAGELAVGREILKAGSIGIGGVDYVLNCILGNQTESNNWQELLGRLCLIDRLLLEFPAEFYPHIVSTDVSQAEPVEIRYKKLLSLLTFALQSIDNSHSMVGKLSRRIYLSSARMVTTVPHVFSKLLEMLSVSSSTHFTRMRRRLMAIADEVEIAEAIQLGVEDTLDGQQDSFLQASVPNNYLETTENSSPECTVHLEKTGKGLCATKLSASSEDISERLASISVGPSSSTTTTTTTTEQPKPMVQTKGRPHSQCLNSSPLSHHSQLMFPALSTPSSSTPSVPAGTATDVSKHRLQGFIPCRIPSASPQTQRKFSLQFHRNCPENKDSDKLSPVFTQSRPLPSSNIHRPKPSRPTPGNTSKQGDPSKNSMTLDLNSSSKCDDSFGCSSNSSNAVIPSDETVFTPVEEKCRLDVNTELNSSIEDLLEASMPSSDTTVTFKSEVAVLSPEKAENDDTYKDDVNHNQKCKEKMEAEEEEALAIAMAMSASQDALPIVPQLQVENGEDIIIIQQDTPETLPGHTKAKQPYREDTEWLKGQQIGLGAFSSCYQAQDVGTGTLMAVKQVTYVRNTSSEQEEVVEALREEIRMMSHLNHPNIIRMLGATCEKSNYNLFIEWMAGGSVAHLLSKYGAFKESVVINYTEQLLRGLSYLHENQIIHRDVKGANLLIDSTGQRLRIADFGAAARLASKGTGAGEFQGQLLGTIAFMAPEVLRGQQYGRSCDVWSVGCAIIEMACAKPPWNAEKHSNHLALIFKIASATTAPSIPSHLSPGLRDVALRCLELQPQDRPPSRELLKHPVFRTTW

[4] = Inhibition of PKA assessed as residual activity at 1 uM relative to control
[5] = biological target: Mitogen-activated protein kinase 13 (Homo sapiens) (UniProt O15264); assay: Inhibition of p38delta MAPK assessed as residual activity at 1 uM relative to control
Mitogen-activated protein kinase 13 (Homo sapiens), sequence (O15264 whole entry): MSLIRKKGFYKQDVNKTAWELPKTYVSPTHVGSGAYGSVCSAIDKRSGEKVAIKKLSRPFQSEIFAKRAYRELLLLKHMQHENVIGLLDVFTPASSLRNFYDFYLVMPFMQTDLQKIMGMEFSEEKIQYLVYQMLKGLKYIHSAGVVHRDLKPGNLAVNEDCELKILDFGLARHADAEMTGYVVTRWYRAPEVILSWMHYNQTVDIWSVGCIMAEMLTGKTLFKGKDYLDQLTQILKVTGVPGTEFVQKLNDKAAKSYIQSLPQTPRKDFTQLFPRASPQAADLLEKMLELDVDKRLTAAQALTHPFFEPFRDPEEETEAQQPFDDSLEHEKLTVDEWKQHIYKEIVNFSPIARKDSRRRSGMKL
In short: (§1)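 Radioactivity-based enzymatic kinase assays run across a 124-kinase profiling panel (Dundee), reporting the remaining kinase activity relative to a control.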

[6] = biological target: Mitogen-activated protein kinase 15 (Homo sapiens) (UniProt Q8TD08); assay: Inhibition of ERK8 assessed as residual activity at 1 uM relative to control
Mitogen-activated protein kinase 15 (Homo sapiens), sequence (Q8TD08 whole entry): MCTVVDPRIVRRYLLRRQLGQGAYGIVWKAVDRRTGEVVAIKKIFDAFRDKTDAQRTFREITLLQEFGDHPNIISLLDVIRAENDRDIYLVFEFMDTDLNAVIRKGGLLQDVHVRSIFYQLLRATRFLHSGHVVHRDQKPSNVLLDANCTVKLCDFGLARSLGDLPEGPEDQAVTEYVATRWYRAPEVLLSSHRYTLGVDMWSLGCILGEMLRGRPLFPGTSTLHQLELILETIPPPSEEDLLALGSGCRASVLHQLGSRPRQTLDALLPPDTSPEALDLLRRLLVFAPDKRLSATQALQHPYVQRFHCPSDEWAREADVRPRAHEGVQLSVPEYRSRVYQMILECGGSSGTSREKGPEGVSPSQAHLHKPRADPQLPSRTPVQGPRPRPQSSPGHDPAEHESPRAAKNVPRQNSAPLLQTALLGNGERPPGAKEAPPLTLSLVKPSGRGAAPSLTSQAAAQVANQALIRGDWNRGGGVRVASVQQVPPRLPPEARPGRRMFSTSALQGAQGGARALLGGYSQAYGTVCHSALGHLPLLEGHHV
In short: (§2)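 Standard radioactivity-based enzymatic assays were run across a 124-kinase panel (Dundee profiling), with compound at 1 µM. Kinase activity was expressed relative to control.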

[7] = biological target: Leucine-rich repeat serine/threonine-protein kinase 2 (Mus musculus) (UniProt Q5S006); assay: Inhibition of wild type LRRK2 phosphorylation at Ser910 in mouse 3T3 cells after 90 mins by Western blot analysis; type: cell-based
In short: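 Mouse Swiss 3T3 cells treated with DMSO or increasing inhibitor concentrations for 90 min. Endogenous LRRK2 in lysates immunoblotted with purified phospho-specific antibodies to Ser910 and Ser935 and with a total LRRK2 antibody. Blots done in duplicate, representative of at least two independent experiments.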

[8] = biological target: Tau-tubulin kinase 1 (Homo sapiens) (UniProt Q5TCY1); assay: Inhibition of TTBK1 assessed as residual activity at 1 uM relative to control; in short: as §1
[9] = biological target: MAP kinase-interacting serine/threonine-protein kinase 2 (Homo sapiens) (UniProt Q9HBH9); assay: Inhibition of MNK2 assessed as residual activity at 10 uM relative to control
[10] = biological target: Tyrosine-protein kinase BTK (Homo sapiens) (UniProt Q06187); assay: Inhibition of BTK assessed as residual activity at 1 uM relative to control; in short: as §2
Tyrosine-protein kinase BTK (Homo sapiens), sequence (Q06187 whole entry): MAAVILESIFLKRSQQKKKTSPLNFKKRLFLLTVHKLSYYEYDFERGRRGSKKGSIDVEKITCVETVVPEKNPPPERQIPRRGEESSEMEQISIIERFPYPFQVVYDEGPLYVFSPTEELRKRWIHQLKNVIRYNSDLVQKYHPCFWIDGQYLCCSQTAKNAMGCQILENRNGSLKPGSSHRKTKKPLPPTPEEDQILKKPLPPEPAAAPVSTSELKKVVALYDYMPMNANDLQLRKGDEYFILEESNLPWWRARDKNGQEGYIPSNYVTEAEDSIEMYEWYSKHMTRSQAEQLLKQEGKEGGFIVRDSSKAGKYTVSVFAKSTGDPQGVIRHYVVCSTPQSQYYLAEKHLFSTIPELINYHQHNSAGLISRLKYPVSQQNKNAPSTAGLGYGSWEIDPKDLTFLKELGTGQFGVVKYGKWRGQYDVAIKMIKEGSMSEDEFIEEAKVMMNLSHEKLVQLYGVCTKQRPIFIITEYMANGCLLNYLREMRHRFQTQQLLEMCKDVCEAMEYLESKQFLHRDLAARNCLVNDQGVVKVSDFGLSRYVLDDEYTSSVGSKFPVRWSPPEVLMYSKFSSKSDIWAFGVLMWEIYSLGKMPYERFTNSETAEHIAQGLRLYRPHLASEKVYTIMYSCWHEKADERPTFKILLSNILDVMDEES

[11] = biological target: Calcium/calmodulin-dependent protein kinase kinase 2 (Homo sapiens) (UniProt Q96RR4); assay: Inhibition of CAMKKb assessed as residual activity at 10 uM relative to control
Calcium/calmodulin-dependent protein kinase kinase 2 (Homo sapiens), sequence (Q96RR4 2-588 limits assumed): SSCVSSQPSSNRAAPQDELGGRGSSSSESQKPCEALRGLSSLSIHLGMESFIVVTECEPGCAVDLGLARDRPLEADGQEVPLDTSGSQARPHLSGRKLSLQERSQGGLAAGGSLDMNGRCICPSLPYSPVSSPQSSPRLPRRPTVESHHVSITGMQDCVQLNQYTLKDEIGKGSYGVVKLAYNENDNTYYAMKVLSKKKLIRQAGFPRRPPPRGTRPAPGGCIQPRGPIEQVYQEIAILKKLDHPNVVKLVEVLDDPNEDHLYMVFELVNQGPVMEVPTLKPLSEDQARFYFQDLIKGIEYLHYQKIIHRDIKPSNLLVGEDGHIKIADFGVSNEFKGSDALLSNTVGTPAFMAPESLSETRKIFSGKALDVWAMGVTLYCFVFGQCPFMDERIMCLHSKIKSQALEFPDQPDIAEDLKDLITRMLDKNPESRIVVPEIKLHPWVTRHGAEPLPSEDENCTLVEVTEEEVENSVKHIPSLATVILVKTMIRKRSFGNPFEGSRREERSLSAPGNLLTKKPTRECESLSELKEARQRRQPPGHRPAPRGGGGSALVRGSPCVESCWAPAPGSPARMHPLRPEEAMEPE

[12] = biological target: Serine/threonine-protein kinase 16 (Homo sapiens) (UniProt O75716); assay: Inhibition of MPSK1 assessed as residual activity at 10 uM relative to control
Serine/threonine-protein kinase 16 (Homo sapiens), sequence (O75716 whole entry): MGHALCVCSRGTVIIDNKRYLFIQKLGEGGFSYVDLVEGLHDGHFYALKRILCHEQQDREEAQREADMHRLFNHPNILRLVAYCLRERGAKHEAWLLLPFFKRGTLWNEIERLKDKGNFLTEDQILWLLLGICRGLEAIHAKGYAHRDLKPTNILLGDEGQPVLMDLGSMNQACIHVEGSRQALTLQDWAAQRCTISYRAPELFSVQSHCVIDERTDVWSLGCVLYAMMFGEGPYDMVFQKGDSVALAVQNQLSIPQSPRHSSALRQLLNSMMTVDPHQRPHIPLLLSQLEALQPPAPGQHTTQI

[13] = biological target: Dual specificity mitogen-activated protein kinase kinase 1 (Homo sapiens) (UniProt Q02750); assay: Inhibition of MKK1 assessed as residual activity at 10 uM relative to control
Dual specificity mitogen-activated protein kinase kinase 1 (Homo sapiens), sequence (Q02750 whole entry): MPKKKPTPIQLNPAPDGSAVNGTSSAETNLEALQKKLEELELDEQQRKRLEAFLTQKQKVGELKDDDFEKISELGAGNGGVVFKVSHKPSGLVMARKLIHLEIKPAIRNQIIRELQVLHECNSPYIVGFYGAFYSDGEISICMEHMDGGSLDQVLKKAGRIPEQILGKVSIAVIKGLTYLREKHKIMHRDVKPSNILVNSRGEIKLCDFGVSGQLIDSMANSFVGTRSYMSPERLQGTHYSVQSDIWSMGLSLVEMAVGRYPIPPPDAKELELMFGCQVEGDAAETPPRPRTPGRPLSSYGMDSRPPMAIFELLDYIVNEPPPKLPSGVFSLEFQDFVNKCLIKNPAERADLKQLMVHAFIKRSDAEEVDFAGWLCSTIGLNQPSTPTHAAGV

Brain = assay: AUClast in Swiss albino mouse brain at 1 mg/kg, iv; type: ADME, organism-based; design: time 0 - last, dose 1 mg/kg, route intravenous; settings: in vivo
In short: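 Male Swiss Albino mice were given a single dose, either intravenous at 1 mg/kg or oral at 10 mg/kg. AUClast was measured in plasma and in brain. Half-life, plasma clearance, volume of distribution and oral bioavailability were derived from the plasma data.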

[14] = biological target: Mitogen-activated protein kinase 15 (Homo sapiens) (UniProt Q8TD08); assay: Inhibition of ERK8 assessed as residual activity at 10 uM relative to control
[15] = biological target: Mitogen-activated protein kinase kinase kinase 1 (Homo sapiens) (UniProt Q13233); assay: Inhibition of MEKK1 assessed as residual activity at 1 uM relative to control

In the case of COc1cc(N2CCC(N3CCN(C)CC3)CC2)ccc1Nc1ncc(Cl)c(Nc2ccccc2S(=O)(=O)C(C)C)n1 [TAE-684], the inhibition (Mus musculus) is reported as “Active”, the Activity [1] is reported as 101% and the Vd [2] is reported as 14.5 L/kg. The Activity [3] was 104%, the Activity [4] was 90% and the Activity [5] was 94%. The Activity [6] was 47%, the inhibition [7] was “Dose-dependent effect” and the Activity [8] was 88%. It also gave an Activity [9] of 60%, an Activity [10] of 53% and an Activity [11] of 5%. For the same compound, the Activity [12] was 96%, the Activity [13] was 30% and the AUClast (Brain) was 1.318 µg·h/mL. It also gave an Activity [14] of 26% and an Activity [15] of 109%.
